Data reported in PMC5377441 (International Journal for Parasitology: Drugs and Drug …, 2017).
Where two headings read alike, the source gives them in different places. Marks after values point to notes of the source that are not given here.

Assays:
H. polygyrus [1] = test: In vitro drug uptake and elimination by H. polygyrus; format: in vitro ADME, Heligmosomoides polygyrus
T. muris [2] = test: In vitro drug uptake and elimination by T. muris; format: in vitro ADME, Trichuris muris
adult H. polygyrus = test: In vitro drug activity against adult H. polygyrus, phenotypic readout; format: cell-based, Heligmosomoides polygyrus; settings: 200 μM, 72 h
Outline: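 Adult H. polygyrus were dissected from NMRI mice from ten days post-infection onward. Four worms per drug were incubated in 2 ml at 200 μM for 72 h, with DMSO-matched worms as controls. Motility, transparency and morphology were scored from 3 (normal) to 0 (highly impaired or dead). Runs were done in duplicate and repeated once.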

[3] = format: in vivo, NMRI mice; settings: for albendazole in small intestinal mucosa / albendazole in stomach content: intraperitoneal 100 mg/kg, 2 h
H. polygyrus [4] = test: Uptake of albendazole and its metabolites by H. polygyrus in vivo; set-up: species or system Heligmosomoides polygyrus in NMRI mice; settings: for albendazole in worms: oral 100 mg/kg, average
Outline: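 Female NMRI mice were infected by oral gavage with 80 H. polygyrus L3. Groups received 100 mg/kg albendazole, albendazole after 50 mg/kg ABT given 16 h earlier, or albendazole sulfoxide, orally or intraperitoneally. Four mice per time point were killed at 2, 5 or 8 h (intraperitoneal groups at 2 h only). Worms were recovered, and drug was quantified by HPLC-UV/vis and reported per ten worms.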

[5] = format: in vivo, C57BL/10 mice
T. muris [6] = test: Drug uptake by T. muris in vivo; set-up: species or system Trichuris muris in C57BL/10 mice; settings: for drug quantity in worms, maximum: in vivo
H. polygyrus [7] = settings: oral 100 mg/kg, ref Unpublished data, 100 mg/kg, cited from earlier work
adult T. muris = settings: 72 h, ref Keiser et al., cited from earlier work
T. muris [8] = settings: ref Keiser et al., 2013, cited from earlier work
hookworm infections = settings: single oral dosage; ref Keiser and Utzinger, 2008; cited from earlier work
trichuriasis = settings: ref Keiser and Utzinger, 2008; cited from earlier work
[9] = oral 100 mg/kg, rats; ref Cowan et al., 2016; cited from earlier work

CCCS(=O)(=O)c1ccc2nc(NC(=O)OC)[nH]c2c1 [Albendazole sulfone, albendazole sulfone]
albendazole sulfoxide detected in worms (H. polygyrus [1]; incubation 5 to 100 μM, 24 h, range or mean over the concentrations): 15 nmol/10 worms | albendazole sulfone detected in worms (H. polygyrus [1]; incubation 5 to 100 μM, 24 h, range, mean or maximum over the concentrations): 33 nmol/10 worms | ABZSO2 in worms (H. polygyrus [1]; incubation at 5 μM, 24 h): 33 ± 10 nmol/10 worms | ABZSO in medium (H. polygyrus [1]; incubation at 5 μM, 24 h): 0.2 ± 0.1 µM | ABZSO in worms (H. polygyrus [1]; incubation at 5 μM, 24 h): 19 ± 10 nmol/10 worms | ABZSO2 in worms (H. polygyrus [1]; incubation at 10 μM, 24 h): 51 ± 23 nmol/10 worms | ABZSO in medium (H. polygyrus [1]; incubation at 10 μM, 24 h): 0.2 ± 0.1 µM | ABZSO in worms (H. polygyrus [1]; incubation at 10 μM, 24 h): 19 ± 3 nmol/10 worms | ABZSO2 in worms (H. polygyrus [1]; incubation at 25 μM, 24 h): 23 ± 8 nmol/10 worms | ABZSO in medium (H. polygyrus [1]; incubation at 25 μM, 24 h): 0.4 ± 0.0 µM | ABZSO in worms (H. polygyrus [1]; incubation at 25 μM, 24 h): 13 ± 11 nmol/10 worms | ABZSO2 in worms (H. polygyrus [1]; incubation at 50 μM, 24 h): 30 ± 20 nmol/10 worms | ABZSO in medium (H. polygyrus [1]; incubation at 50 μM, 24 h): 0.3 ± 0.0 µM | ABZSO in worms (H. polygyrus [1]; incubation at 50 μM, 24 h): 9 ± 5 nmol/10 worms | ABZSO2 in worms (H. polygyrus [1]; incubation at 75 μM, 24 h): 31 ± 8 nmol/10 worms | ABZSO in medium (H. polygyrus [1]; incubation at 75 μM, 24 h): 0.3 ± 0.0 µM | ABZSO in worms (H. polygyrus [1]; incubation at 75 μM, 24 h): 16 ± 11 nmol/10 worms | ABZSO2 in worms (H. polygyrus [1]; incubation at 100 μM, 24 h): 33 ± 21 nmol/10 worms | ABZSO in medium (H. polygyrus [1]; incubation at 100 μM, 24 h): 0.2 ± 0.0 µM | ABZSO in worms (H. polygyrus [1]; incubation at 100 μM, 24 h): 16 ± 8 nmol/10 worms | albendazole in the parasite and the culture medium (T. muris [2]; incubation 5-100 μM, 24 h): neither detected | albendazole sulfoxide in the parasite and the culture medium (T. muris [2]; incubation 5-100 μM, 24 h): neither detected | ABZSO2 in worms (T. muris [2]; incubation at 5 μM, 24 h): 122 ± 45 nmol/10 worms | ABZSO2 in worms (T. muris [2]; incubation at 10 μM, 24 h): 185 ± 55 nmol/10 worms | ABZSO2 in worms (T. muris [2]; incubation at 25 μM, 24 h): 421 ± 171 nmol/10 worms | ABZSO2 in worms (T. muris [2]; incubation at 50 μM, 24 h): 780 ± 258 nmol/10 worms | ABZSO2 in worms (T. muris [2]; incubation at 75 μM, 24 h): 1127 ± 451 nmol/10 worms | ABZSO2 in worms (T. muris [2]; incubation at 100 μM, 24 h): 1348 ± 447 nmol/10 worms | Drug effect (reduction of parasite viability) (adult H. polygyrus): 40% [200 μM] | Drug effect (reduction of parasite viability) (adult H. polygyrus; listed as albendazole sulfone): 40%

CCC[S+]([O-])c1ccc2[nH]c(NC(=O)OC)nc2c1 (stereo not shown) [Albendazole sulfoxide, albendazole sulfoxide]
albendazole in the culture medium (H. polygyrus [1]; incubation 5 to 100 μM, 24 h): Neither albendazole nor albendazole sulfone could be quantified | albendazole sulfone in the culture medium (H. polygyrus [1]; incubation 5 to 100 μM, 24 h): Neither albendazole nor albendazole sulfone could be quantified | Drug effect (reduction of parasite viability) (adult H. polygyrus): 60% [200 μM] | Drug effect (reduction of parasite viability) (adult H. polygyrus; listed as albendazole sulfoxide): 60% | albendazole in small intestinal mucosa [3]: no albendazole was detected | albendazole in stomach content [3]: no albendazole was detected | albendazole sulfoxide in plasma, compared to the albendazole treatment ([3]; oral 100 mg/kg, 5 h): 5.2 fold | albendazole sulfoxide in the mucosa of the small intestine ([3]; oral 100 mg/kg, 5 h): 137 µmol/g | albendazole sulfoxide in the mucosa of the small intestine ([3]; oral 100 mg/kg, other time points (2 and 8 h)): below 27 μmol/g | albendazole in worms (H. polygyrus [4]): No albendazole was detected

CCCSc1ccc2nc(NC(=O)OC)[nH]c2c1 [Albendazole, albendazole]
albendazole sulfone in the culture medium (H. polygyrus [1]; incubation 5 to 100 μM, 24 h): could not be quantified | ABZ in worms (H. polygyrus [1]; incubation at 5 μM, 24 h): 13 ± 6 nmol/10 worms | ABZ in worms (H. polygyrus [1]; incubation at 10 μM, 24 h): 16 ± 5 nmol/10 worms | ABZ in worms (H. polygyrus [1]; incubation at 25 μM, 24 h): 5 ± 8 nmol/10 worms | ABZ in worms (H. polygyrus [1]; incubation at 50 μM, 24 h): 28 ± 4 nmol/10 worms | albendazole in worms, plateau (H. polygyrus [1]; incubation at 50 μM, longer than 8 h): 29 nmol/10 worms | ABZ in worms (H. polygyrus [1]; incubation at 75 μM, 24 h): 55 ± 49 nmol/10 worms | ABZ in worms (H. polygyrus [1]; incubation at 100 μM, 24 h): 10 ± 21 nmol/10 worms | albendazole sulfone in the culture medium (T. muris [2]; incubation 5 to 100 μM, 24 h): not detected | ABZ in worms (T. muris [2]; incubation at 5 μM, 24 h): 94 ± 44 nmol/10 worms | ABZ in worms (T. muris [2]; incubation at 10 μM, 24 h): 176 ± 83 nmol/10 worms | ABZ in worms (T. muris [2]; incubation at 25 μM, 24 h): 263 ± 173 nmol/10 worms | ABZ in worms (T. muris [2]; incubation at 50 μM, 24 h): 551 ± 528 nmol/10 worms | ABZ in worms (T. muris [2]; incubation at 75 μM, 24 h): 598 ± 336 nmol/10 worms | ABZ in worms (T. muris [2]; incubation at 100 μM, 24 h): 641 ± 467 nmol/10 worms | Drug effect (reduction of parasite viability) (adult H. polygyrus): 50% [200 μM] | Drug effect (reduction of parasite viability) (adult H. polygyrus; listed as albendazole): 50% | albendazole in small intestinal mucosa [3]: not found | albendazole in stomach content [3]: 2217 µmol/g | albendazole in the mucosa ([3]; oral 100 mg/kg, 8 h): 13 µmol/g | albendazole in large intestine content ([3]; oral 100 mg/kg, end of the decrease over time (2-8 h)): 99 µmol/g | albendazole in large intestine content ([3]; oral 100 mg/kg, start of the decrease over time (2-8 h)): 462 µmol/g | albendazole quantity in worms, maximum (H. polygyrus [4]; in vivo, 100 mg/kg): up to 10 nmol per ten H. polygyrus | albendazole in worms (H. polygyrus [4]): 6.2 nmol/10 worms | albendazole in stomach content ([5]; intraperitoneal 100 mg/kg, 2 h): 139 µmol/g | albendazole in the mucosa of the large intestine ([5]; intraperitoneal 100 mg/kg, 2 h): 8 µmol/g | albendazole in small intestine content ([5]; oral 100 mg/kg, 5 and 8 h): around 5 μmol/g | albendazole in large intestinal content ([5]; oral 100 mg/kg, 2 h): 208 µmol/g | albendazole in small intestine content ([5]; oral 100 mg/kg, 2 h): 394 µmol/g | albendazole in the mucosa of the small intestine ([5]; oral 100 mg/kg, 2 h): 5 µmol/g | albendazole in large intestinal content ([5]; oral 100 mg/kg, 5 h): 57 µmol/g | albendazole in large intestinal content ([5]; oral 100 mg/kg, 8 h): 16 µmol/g | albendazole in stomach content ([5]; oral 100 mg/kg, average between 2 and 8 h): 114 µmol/g | drug quantity in worms, maximum (T. muris [6]): up to 31 nmol per ten T. muris | Worm burden reduction (H. polygyrus [7]): 100% [100 mg/kg] ^a | Worm burden reduction (H. polygyrus [7]; listed as albendazole): 100% | Drug effect (adult T. muris; incubation at >600 μM, 2012): <50% ^b | Worm burden reduction (T. muris [8]; oral 300 mg/kg): 42% [300 mg/kg] ^c | cure rate (hookworm infections): 72% | cure rate (trichuriasis): below 36%

CN1CCCN=C1/C=C/c1cccc(O)c1 [Oxantel pamoate, oxantel pamoate]
EC50 (adult T. muris; serial dilution, 2013): 4 µM

CN1CCCN=C1/C=C/c1cccc(O)c1.O=C(O)c1cc2ccccc2c(Cc2c(O)c(C(=O)O)cc3ccccc23)c1O [Oxantel pamoate, oxantel pamoate]
time after which uptake ceased (T. muris [2]; exposure at 25 μM): 8 h | OxP in worms (T. muris [2]; incubation at 5 μM, 24 h): 13 ± 9 nmol/10 worms | OxP in worms (T. muris [2]; incubation at 10 μM, 24 h): 27 ± 9 nmol/10 worms | OxP in worms (T. muris [2]; incubation at 25 μM, 24 h): 65 ± 5 nmol/10 worms | OxP in worms (T. muris [2]; incubation at 50 μM, 24 h): 155 ± 41 nmol/10 worms | OxP in worms (T. muris [2]; incubation at 75 μM, 24 h): 169 ± 24 nmol/10 worms | OxP in worms (T. muris [2]; incubation at 100 μM, 24 h): 197 ± 46 nmol/10 worms | oxantel pamoate in the large intestine ([5]; intraperitoneal 50 mg/kg, 2 h): 7 µmol/g | oxantel pamoate in the mucosal tissue of the large intestine ([5]; intraperitoneal 50 mg/kg, 2 h): 17 µmol/g | oxantel pamoate in the mucosal tissue of the small intestine ([5]; intraperitoneal 50 mg/kg, 2 h): 2 µmol/g | oxantel pamoate in the small intestine ([5]; intraperitoneal 50 mg/kg, 2 h): 7 µmol/g | oxantel pamoate in the stomach ([5]; intraperitoneal 50 mg/kg, 2 h): 5 µmol/g | oxantel pamoate plasma level ([5]; intraperitoneal 50 mg/kg, 2 h, below the LLOQ): 0.21 µM | plasma concentration of the administered drug ([5]; oral 100 mg/kg, 2-8 h (all times)): < 700 nM | administered drug in the small intestinal mucosa ([5]; oral 100 mg/kg, 5 and 8 h): 2 µmol/g | administered drug in the large intestine ([5]; oral 100 mg/kg, 2 h): 6 µmol/g | administered drug in the mucosa of the small intestine ([5]; oral 100 mg/kg, 2 h): 31 µmol/g | administered drug in the small intestine ([5]; oral 100 mg/kg, 2 h): 1951 µmol/g | administered drug in the stomach ([5]; oral 100 mg/kg, 2 h): 5278 µmol/g | administered drug in the large intestine ([5]; oral 100 mg/kg, 5 h): 359 µmol/g | administered drug in the small intestine ([5]; oral 100 mg/kg, 5 h): 54 µmol/g | administered drug in the stomach ([5]; oral 100 mg/kg, 5 h): 302 µmol/g | administered drug in the large intestine ([5]; oral 100 mg/kg, 8 h): 110 µmol/g | administered drug in the small intestine ([5]; oral 100 mg/kg, 8 h): 61 µmol/g | administered drug in the stomach ([5]; oral 100 mg/kg, 8 h): 364 µmol/g | drug quantity in worms, maximum (T. muris [6]): ≤ 34 nmol per ten T. muris | oxantel pamoate in worms (T. muris [6]; intraperitoneal 50 mg/kg, 2 h): no compound could be quantified | oxantel pamoate in worms (T. muris [6]; oral 100 mg/kg, 5 h): 34 nmol/10 worms | oxantel pamoate in worms (T. muris [6]; oral 100 mg/kg, 8 h): 22 nmol/10 worms | Worm burden reduction (T. muris [8]; oral 10 mg/kg): 93% [10 mg/kg] ^c | oxantel pamoate in plasma [9]: could not quantify
